# Source: PubChem (several laboratories)
# An excerpt weighted towards active compounds, which were near 1.7% of everything screened.
# Apaf1 inhib = inhibitors of human Apaf-1 apoptosome | O14727 | reconstituted apoptosome caspase-3 activity, DEVD-Rh110 fluorescence | inhibition, % at 20 µM | 330,000 tested, 0.71% active | AID 489030; active = inhibition of at least 40% at 20 µM;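 also: plate controls were DMSO wells for no effect and DEVD-CHO caspase inhibitor wells for full effect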
#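 System: reconstituted apoptosome with Apaf-1, cytochrome c, caspase-9, procaspase-3, dATP; Signal: Rh110 fluorescence intensity; Schedule: 30 min compound preincubation, 50 min activation, room temperature; Reagent: cytochrome c trigger plus (Z-DEVD)2-Rh110 caspase-3 substrate.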
# UBC13 inh = inhibitors of human UBC13 polyubiquitin chain formation. P61088. TR-FRET. inhibition, % at 20 µM. 330,000 tested, 0.47% active; in the data active = inhibition above about 45%, passing the limit was not always enough
# Target sequence (P61088 whole entry, looked up): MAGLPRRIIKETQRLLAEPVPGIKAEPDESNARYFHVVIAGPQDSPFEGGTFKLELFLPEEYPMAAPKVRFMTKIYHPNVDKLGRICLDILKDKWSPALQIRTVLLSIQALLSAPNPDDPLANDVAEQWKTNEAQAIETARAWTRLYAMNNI
# PREPL inh = inhibitors of human prolyl oligopeptidase-like enzyme PREPL; Q4J6C6; recombinant PREPL, fluorescence polarization activity-based probe; inhibition, % at 5.96 µM; 320,000 tested, 0.68% active; AID 2751;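 also: 0% = enzyme with DMSO and 100% = wells lacking enzyme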
# EBNA-1 inhibitor = blocks EBNA-1 binding to DNA; EBNA-1 DNA binding, fluorescence polarization; inhibition, % at 14.8 µM; 300,000 tested, 0.34% active; in the data active = inhibition above about 28%
# ZTA counter = blocks Epstein-Barr virus ZTA, an EBNA-1 counter-screen; P03206; ZTA-DNA binding, fluorescence polarization; inhibition, % at 11 µM; 320,000 tested, 0.15% active; AID 2234; in the data active = inhibition above about 33%
# Target sequence (P03206 whole entry, looked up): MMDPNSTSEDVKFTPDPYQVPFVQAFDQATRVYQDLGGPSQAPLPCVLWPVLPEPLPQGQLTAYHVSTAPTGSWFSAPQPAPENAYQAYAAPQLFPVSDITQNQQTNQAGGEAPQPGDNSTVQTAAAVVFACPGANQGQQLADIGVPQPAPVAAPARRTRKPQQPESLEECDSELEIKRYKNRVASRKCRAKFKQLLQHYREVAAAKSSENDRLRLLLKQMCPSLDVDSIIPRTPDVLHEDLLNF
# PREPL inh cf = confirmation of human PREPL enzyme inhibitors; inhibition, % at 5.96 µM; 2,000 tested, 67% active; shares compounds with PREPL inh; recombinant PREPL, fluorescence polarization activity probe; AID 2803;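 also: 0% = protein with DMSO and 100% = wells lacking protein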
# * hit, by the source's call; ? = inconclusive; / = not tested or not shown. Rule as the data show it, unless noted: active = inhibition above about 43%; inactive = the rest.
SMILES,Apaf1 inhib,UBC13 inh,PREPL inh,EBNA-1 inhibitor,ZTA counter,PREPL inh cf
CCO[C@H]1OC(C(=O)N2CCN(Cc3ccc4c(c3)OCO4)CC2)=C[C@@H](c2ccc3c(c2)OCO3)[C@@H]1CCCO,9,8,49*,9,7,43
O=C(C1CC(=O)N(c2ccc3c(c2)OCCO3)C1)N1CCN(c2ccccc2O)CC1 (stereo not given),-13,-1,45*,-1,2,41
C=CCOc1ccc(C2NC(=S)NC3=C2CCc2ccccc23)cc1 (stereo not given),1,0,2,-4,-13,/
O=C(C[C@@H]1C/C=C\C[C@@H](Cc2ccc(F)cc2)C(=O)OC[C@H]2CCCN2C1=O)N[C@H](CO)Cc1ccccc1,14,2,45*,/,/,47*
Cc1ccccc1-c1ccc(Nc2ccc(N3CCOCC3)cc2)nn1,5,-7,59*,-9,-2,53*
COC(=O)Nc1ccccc1C(=O)N1CCC(O)(c2ccc(Cl)cc2)CC1,5,-10,3,2,6,/
O=C1c2ccccc2N2C(=O)c3ccccc3C2N1Cc1ccco1 (stereo not given),14,1,8,-11,1,/
Cc1ccc2c(c1)c(C)cc[n+]2Cc1ccccc1,8,14,50*,1,9,29
CN(C)CCN1C(=O)C(O)=C(C(=O)c2cc3ccccc3o2)C1c1ccc(N(C)C)cc1 (stereo not given),17,-12,51*,4,-7,54*
C=CCNC(=S)NC(=O)c1oc2ccccc2c1C,15,13,2,-10,1,/
COc1cccc2sc(Nc3nc(-c4ccccn4)cs3)nc12,29,-1,50*,-9,16,46*
CC(=O)N1CCN(CC(=O)Nc2cc([N+](=O)[O-])ccc2Cl)CC1,2,-11,0,3,3,/
Cc1ccc(S(=O)(=O)Nc2ccc3c(c2)C(=O)N([C@H](C)CO)C[C@H](C)[C@@H](CN(C)C(=O)Nc2ccc(C(F)(F)F)cc2)O3)cc1,9,4,45*,/,/,39
COc1ccc(OCCSc2ccc(S(=O)(=O)N3CCCC3)cn2)cc1,15,-3,4,/,-1,/
O=C(CCN1CCCCCC1)Nc1ccc2c(c1)OCCO2,8,2,45*,-12,9,12
CC(C)[C@H](CO)N(Cc1cccc(F)c1)c1nc(Nc2cccc(Cl)c2)c2ncn(C(C)C)c2n1,15,-3,25,-1,17,/
Cc1ccc(Nc2c(-c3ccccn3)nc3cc(C)ccn23)cc1,-10,42,74*,-9,7,58*
N=c1ncn(CC(O)CN2CCOCC2)c2nc(N3CCOCC3)[nH]c12 (stereo not given),-2,6,8,6,-3,/
COC(=O)[C@@]12CCCCN1[C@H](c1ccc(-c3ccc(F)cc3)cc1)[C@@H]1C(=O)N(C)C(=O)[C@@H]12,29,-4,54*,8,13,44*
CN1CCN(CCC(=O)Nc2ccc3c(c2)OCO3)CC1,12,5,2,0,-8,/
O=C(COC(=O)CCc1c[nH]c2ccccc12)Nc1cc([N+](=O)[O-])ccc1Cl,9,18,46*,7,-3,43
CC1(C)CCCN(Cc2c(O)ccc3c(=O)c(-c4nc5ccccc5s4)c(N)oc23)C1,-9,3,44*,1,17,38
C[C@H]1CN([C@@H](C)CO)C(=O)Cc2cc(NS(C)(=O)=O)ccc2O[C@@H]1CN(C)Cc1ccc(Cl)c(Cl)c1,12,9,47*,/,/,33
CN(C(=O)c1cccs1)c1ccc(OCC(=O)N2CCC(C(N)=O)CC2)cc1,-6,2,1,-8,-7,/
O=C(O)c1cc(-c2ccc(Cl)s2)nc2ccccc12,4,17,1,-1,5,/
SMILES,Apaf1 inhib,UBC13 inh,PREPL inh,EBNA-1 inhibitor,ZTA counter,PREPL inh cf
CCOc1cc(/C=N/N=C2/NC(=O)C(CC(=O)O)S2)ccc1OCc1ccc(Cl)cc1Cl (stereo not given),25,-24,49*,6,5,64*
CCOc1ccc(-n2cc(-c3ccccc3)c3c(=S)nc[nH]c32)cc1,18,?,22,13,-2,/
CCOc1ccc(CNC2CCCc3ccccc32)cc1 (stereo not given),9,4,21,-5,-10,/
O=c1c2ccc([N+](=O)[O-])cc2ncn1CCOc1ccccc1,1,0,44*,-1,17,33
COc1cc(C#Cc2c(-c3cncn3C)n(C)c3ccc(-c4ccc5cc[nH]c5c4)cc23)cc(OC)c1,12,-10,30,/,/,/
CCOCc1nnc(NC(=O)COc2ccc3c(c2)OCO3)s1,2,1,0,-10,-14,/
O=C(COC(=O)c1ccc2c(c1)OCCO2)Nc1cccc(S(=O)(=O)N2CCOCC2)c1,8,-5,72*,-14,-12,8
CCC(CO)[n+]1c(C)cc(/C=C2\Sc3ccccc3N2Cc2ccccc2)cc1C (stereo not given),/,/,77*,1,17,73*
N=c1c(C(=O)NCc2ccc(F)cc2)cc2c(=O)n3ccccc3nc2n1Cc1cccnc1,-5,0,45*,1,16,42
CC(C)(C)[C@@H]1COC(=O)[C@H](Cc2ccc(F)cc2)C/C=C\C[C@@H](CC(=O)N(CCO)Cc2ccccc2)C(=O)N1,26,9,48*,/,/,46*
CCCCN1C(=N)N([C@@H](C)CN2CCC[C@H]2CN2C(N)=NC[C@H]2CC(C)C)C[C@H]1[C@H](C)CC,5,11,47*,/,/,41
C/C(=N\NC(=O)CSCc1ccccc1Br)c1cccc([N+](=O)[O-])c1,-13,-4,0,-3,10,/
Nc1ccc(N=Nc2ccccc2)c2ccccc12,19,-139,20,3,-4,/
O=C(NNc1c2ccccc2nc2ccccc12)c1ccccc1O,5,-178,46*,5,-26,30
COc1ccccc1NC(=O)Nc1nc(CC(=O)Nc2ccc(F)cc2)cs1,19,14,4,24,-7,/
CN(C)c1cccc(C(=O)N(Cc2ccccc2)Cc2ccccc2)c1,8,7,/,/,/,/
CCN1CCCC1CNC(=O)c1ccc2c(c1)NC(=O)/C(=C\c1ccc(OC)c(OC)c1)S2 (stereo not given),33,23,56*,-13,-7,61*
N#Cc1ccc(CN2CCN(C(=O)c3ccc(S(=O)(=O)NCc4ccco4)cc3)CC2)cc1,4,-14,50*,/,4,8
O=C1OC[C@@H]2CCCN2C(=O)[C@H](CC(=O)N(CCO)Cc2ccccc2)C/C=C\CC[C@H]1Cc1ccc(F)cc1,15,12,35,/,/,/
Cc1occc1C(=O)N/N=C/c1ccc(-c2ccccc2)cc1,14,4,-14,12,-15,/
O=C(Nc1ccc2c(c1)OCCO2)c1cccc2nc3ccccc3nc12,17,-8,49*,-2,-16,60*
